Data set [1] concerns Kidney. The experiment in a line: Drug uptake in ddY mouse kidney at 370 kBq/100 ul, iv at 10 mins by gamma-counting analysis. Particulars: in vivo; call rule not given here. The format is ADME, organism-based. In a few lines:
(§1)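 Normal male ddY mice (5 weeks, 20−22 g, n = 5) received 370 kBq of tracer in 100 μL saline with 5% EtOH via tail vein. Mice were sacrificed at set times after injection, and organs were excised, weighed and γ-counted against diluted injectate aliquots. Values are %ID per gram, except stomach and intestine as %ID per organ, given as mean ± SD of 5 mice.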

Data set [2] concerns Kidney. The experiment in a line: Drug uptake in ddY mouse kidney at 370 kBq/100 ul, iv at 2 mins by gamma-counting analysis. The format is ADME, organism-based. Particulars: in vivo. In a few lines:
as §1

Data set [3] concerns Lung. The experiment in a line: Drug uptake in ddY mouse lung at 370 kBq/100 ul, iv at 60 mins by gamma-counting analysis. The conditions noted are these: in vivo, 1 h. The format is ADME, organism-based. In a few lines:
as §1

The test system of data set [4] is Liver. The experiment in a line: Drug uptake in ddY mouse liver at 370 kBq/100 ul, iv at 10 mins by gamma-counting analysis. The format is ADME, organism-based. Particulars: in vivo. In a few lines: as §1
The test system of data set [5] is Heart. The experiment in a line: Drug uptake in ddY mouse heart at 370 kBq/100 ul, iv at 60 mins by gamma-counting analysis. The class given is ADME, organism-based. Particulars: in vivo, 1 h. In a few lines:
as §1

Data set [6] has as its system Bone. The experiment in a line: Drug uptake in ddY mouse bone at 370 kBq/100 ul, iv at 10 mins by gamma-counting analysis. The format is ADME, organism-based, Bone element. The conditions noted are these: in vivo. In a few lines: as §1
The subject of data set [7] is Brain. The experiment in a line: Drug uptake in ddY mouse brain at 370 kBq/100 ul, iv at 60 mins by gamma-counting analysis. The class given is ADME, organism-based. The conditions noted are these: in vivo, 1 h. In a few lines:
as §1

For data set [8], the system named is Brain. The experiment in a line: Drug uptake in ddY mouse brain at 370 kBq/100 ul, iv at 10 mins by gamma-counting analysis. The class given is ADME, organism-based. The conditions noted are these: in vivo. In a few lines:
as §1

Data set [9] has as its system Blood. The experiment in a line: Drug uptake in ddY mouse blood at 370 kBq/100 ul, iv at 60 mins by gamma-counting analysis. The class given is ADME, organism-based. Particulars: in vivo, 1 h. In a few lines: as §1
The test system of data set [10] is Blood. The experiment in a line: Drug uptake in ddY mouse blood at 370 kBq/100 ul, iv at 10 mins by gamma-counting analysis. The format is ADME, organism-based. The conditions noted are these: in vivo. In a few lines: as §1
The test system of data set [11] is Blood. The experiment in a line: Drug uptake in ddY mouse blood at 370 kBq/100 ul, iv at 2 mins by gamma-counting analysis. The class given is ADME, organism-based. The conditions noted are these: in vivo. In a few lines: as §1
For data set [12], the system named is Brain. The experiment in a line: Drug uptake in transgenic C57BL6 mouse brain expressing APP Swedish mutant at 40.7 MBq, iv at 2 mins by microPET imaging. The class given is ADME, organism-based. Particulars: in vivo.
Data set [13] concerns Brain. The experiment in a line: Ratio of drug uptake in brain at 2 mins to drug uptake in 20 mins in wild type C57BL6 mouse. The class given is ADME, tissue-based. The conditions noted are these: in vivo.
The test system of data set [14] is Brain. The experiment in a line: Ratio of drug uptake in brain at 2 mins to drug uptake in 20 mins in transgenic C57BL6 mouse expressing APP Swedish mutant. The format is ADME, tissue-based. Particulars: in vivo.
The subject of data set [15] is Hippocampus. The experiment in a line: Drug uptake in transgenic C57BL6 mouse hippocampus expressing APP Swedish mutant at 40.7 MBq, iv at 60 mins by microPET imaging. The class given is ADME, organism-based. Particulars: in vivo, 1 h.
Data set [16] has as its system Cortex. The experiment in a line: Drug uptake in transgenic C57BL6 mouse cortex expressing APP Swedish mutant at 40.7 MBq, iv at 60 mins by microPET imaging. The class given is ADME, organism-based. The conditions noted are these: in vivo, 1 h.
Data set [17] has as its system Brain. The experiment in a line: Drug uptake in wild type C57BL6 mouse brain at 40.7 MBq, iv up to 60 mins by microPET imaging. The class given is ADME, organism-based. The conditions noted are these: in vivo, 1 h.
Data set [18] relates to Brain. The experiment in a line: Drug uptake in wild type C57BL6 mouse brain at 40.7 MBq, iv at 2 mins by microPET imaging. The class given is ADME, organism-based. The conditions noted are these: in vivo.
The subject of data set [19] is Stomach. The experiment in a line: Drug uptake in ddY mouse stomach assessed per organ at 370 kBq/100 ul, iv at 60 mins by gamma-counting analysis. Particulars: in vivo, 1 h. The class given is ADME, organism-based. In a few lines:
(§2)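 Male ddY mice (5 weeks, 20−22 g, n = 5) received tracer in saline with 5% EtOH, 370 kBq/100 μL, by tail vein. Killed at set times after dosing. Stomach removed, weighed and γ-counted against diluted aliquots of the injected dose. Reported as % injected dose per organ, mean ± SD of 5 mice.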

Data set [20] relates to Stomach. The experiment in a line: Drug uptake in ddY mouse stomach assessed per organ at 370 kBq/100 ul, iv at 10 mins by gamma-counting analysis. The class given is ADME, organism-based. Particulars: in vivo. In a few lines: as §1
Data set [21] deals with Stomach. The experiment in a line: Drug uptake in ddY mouse stomach assessed per organ at 370 kBq/100 ul, iv at 30 mins by gamma-counting analysis. The class given is ADME, organism-based. The conditions noted are these: in vivo, 0.5 h. In a few lines: as §2

As to `CNc1ccc(-c2nc3cc(OCCOCCOCC[18F])ccc3o2)cc1`, the Drug uptake in data set [1] is given as 8.45 % ID/g; in [2], 12.88 % ID/g; in data set [3] it was 5.22 % ID/g; in data set [4], 23.15 % ID/g; in data set [5], 4.32 % ID/g; in data set [6], 2.32 % ID/g. Also, the Drug uptake is reported as 3.04 % ID/g in [7]; 4.41 % ID/g in [8]; 4.87 % ID/g in [9]; 3.46 % ID/g in [10]; 4.76 % ID/g in data set [11]; “Active” in data set [12]. Further, the Drug uptake result is recorded as “Active” in data set [15]; “Active” in data set [16]; “Not Active” in data set [17]; “Active” in [18]; 1.87 %ID in data set [19]; 2.36 %ID in [20]. In [21], this compound yielded a Drug uptake of 1.85 %ID. Also, the figures for the Ratio in data set [13] and in [14] were 1.77 and 1.21, respectively.

With `CN(C)c1ccc(-c2nc3cc(OCCOCCOCC[18F])ccc3o2)cc1`, the Drug uptake stood at 5.18 % ID/g in [1]; 8.71 % ID/g in data set [2]; 3.22 % ID/g in data set [3]; 11.36 % ID/g in data set [4]; 3.13 % ID/g in data set [5]; 1.07 % ID/g in data set [6]. Moreover, the Drug uptake in data set [7] is 2.12 % ID/g; in [8] it was 3.37 % ID/g; in [9], 3.33 % ID/g; in data set [10], 2.26 % ID/g; in [11], 3.24 % ID/g; in data set [19], 1.41 %ID. For the same compound, the figures for the Drug uptake in data set [20] and in data set [21] were 1.37 %ID and 1.51 %ID, respectively.
